Screening data (PubChem)
CTSL1 counter – cathepsin L1 inhibition, PFM18AAP counter-screen. recombinant F. hepatica cathepsin L1, Z-Leu-Arg-MCA fluorescence. inhibition, % at 5.96 µM. 300,000 compounds, 0.49% hits. AID 1906;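 active means inhibition above the mean of all tested compounds plus 3 SD, set per screening campaign, cut at about 17% in these data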;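 further: 0% = plate median of test compound wells and 100% = 1 µM Z-Phe-Ala-diazomethylketone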
NadD block – inhibitors of Staphylococcus aureus NadD. purified NadD enzyme, colorimetric absorbance read-out. inhibition, % at 20 µM. 360,000 compounds, 0.78% hits; in the data active means inhibition above about 26%
PP1 inh – counter-screen for PP5 inhibitors: inhibitors of human PP1-alpha. P62136. purified PP1alpha, OMFP fluorescence. inhibition, % at 6.7 µM. 320,000 compounds, 0.9% hits;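 active means inhibition above the mean inhibition of all tested compounds plus 3 SD, computed separately for each screening campaign, cut at about 15% in these data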
Target sequence (P62136 whole entry, looked up): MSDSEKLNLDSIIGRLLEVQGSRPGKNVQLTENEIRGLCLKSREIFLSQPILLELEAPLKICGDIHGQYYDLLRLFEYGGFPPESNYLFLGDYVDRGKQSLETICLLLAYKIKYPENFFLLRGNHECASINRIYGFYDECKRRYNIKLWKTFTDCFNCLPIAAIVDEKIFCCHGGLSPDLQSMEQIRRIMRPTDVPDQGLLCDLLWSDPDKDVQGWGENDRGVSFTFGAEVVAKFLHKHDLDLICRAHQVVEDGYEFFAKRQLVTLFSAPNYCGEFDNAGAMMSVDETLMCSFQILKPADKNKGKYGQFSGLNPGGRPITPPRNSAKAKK
HCV core dimer – HCV core protein dimerization inhibition. TR-FRET GST/Flag-core106 dimerization, 1536-well. inhibition, % at 5 µM. 300,000 compounds, 0.33% hits. AID 1899;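 active means inhibition above the mean of all tested compounds plus 3 SD, set per screening campaign, cut at about 45% in these data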
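System: GST-tagged and Flag-tagged HCV core protein residues 1-106 / Input: core106 proteins, GST 13.5 nM and Flag 17 nM / Buffer or medium: KF-containing HEPES buffer, pH 7.45, DTT, CHAPS, BSA / Probe or stimulus: Eu-anti-GST and XL665-anti-Flag labelled anti-tag antibodies / Schedule: 4 h, 22.5 °C incubation / Technique: TR-FRET 671 and 617 nm emission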
Myeloid diff 2 – promotes myeloid progenitor differentiation; 360,000 compounds, 1% hits; ER-HoxA9 myeloid progenitors, lysozyme-GFP differentiation, flow cytometry; calls only at 10 µM;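 active means normalized GFP-positive differentiation at or above the plate's own cutoff, the solvent-only control mean plus 3 SD; inconclusive means no clear call, values can overlap the other calls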;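 further: cells exposed to compound for four days before flow analysis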
PP5 inh – PP5 (human) phosphatase inhibition | 320,000 compounds, 0.18% hits | inhibition, % at 6.7 µM | AID 1987 | purified PP5c, OMFP substrate fluorescence;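 active means inhibition above the campaign's mean inhibition across all tested compounds plus 3 SD, cut at about 9.5% in these data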;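 further: 0% = DMSO only and 100% = 100 µM cantharidin control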
NadD conf – NadD (S. aureus) inhibition, single concentration confirmation; inhibition, % at 20 µM; shares compounds with NadD block; purified S. aureus NadD, colorimetric enzyme assay; 2,000 compounds, 13% hits; in the data active means inhibition mostly above about 42%, no sharp cut-off; inactive means mostly below about 42%
Myeloid diff CP1 – compounds promoting myeloid differentiation | 2,300 compounds, 2% hits | AID 651706 | shares compounds with Myeloid diff 2 | calls only | ER-HoxA9 myeloid progenitors, GFP/Mac1 double-positive flow;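 active means share of green or green-and-red cells above 9 and 9% in run 1 or 4 and 3% in run 2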
GFP autofluor – counter-screen for myeloid differentiation promoters: compound fluorescence | ER-HoxA9 myeloid progenitors, no estrogen, GFP autofluorescence flow cytometry; vehicle wells 0%, positive control 100% | fluorescence response, % (concentration not given with the values) | shares compounds with Myeloid diff 2 | 2,300 compounds, 7.4% hits | AID 651707;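 active means over 5% cells positive for green fluorescent reporter, or over 2% positive for both it and APC stain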;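 further: range taken on the double positive population between DMSO and positive control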
* marks the source's active call; other numbers are inactive results; i = inactive; ? = inconclusive; · = not tested or not shown; + = active, no number. Most compounds without a hit are left out; they make up all but 3.1% or so of the library.

SMILES	CTSL1 counter	NadD block	PP1 inh	HCV core dimer	Myeloid diff 2	PP5 inh	NadD conf	others
CCCCn1c(Cl)nc2c1c(=O)n(C)c(=O)n2C	-4	-1	1	0	i	0	·
COc1cccc(CNc2nc3cc(-c4cscc4C)sc3c(=O)n2C)c1	·	5	·	·	i	·	·
CCCCCCCCC1=NCCc2c1[nH]c1ccccc21	-3	13	7	-5	i	3	·	Myeloid diff CP1=i;GFP autofluor=0
c1csc(-c2noc(COc3ccc4c(c3)CCCC4)n2)c1	3	-2	-3	2	i	0	·	Myeloid diff CP1=i;GFP autofluor=0
Nc1ccc(Sc2ccccc2)nc1	0	-3	0	1	i	1	·
CSc1ccc(C2C(C#N)=C(N)Oc3c2ccc(=O)c2c(C)oc(C)c32)cc1 (stereo not drawn)	4	58*	6	78*	i	1	25
O=C(NC(Cc1c[nH]c2ccccc12)C(=O)N/N=C/c1ccc(Cl)cc1)c1cccs1 (stereo not drawn)	0	31*	0	17	i	-2	35
Cc1ccc(-c2nnc(Oc3ccc(NC(=O)c4ccccc4)cc3)c3ccccc23)cc1	-5	30*	-1	4	i	2	11
Cc1ccc(NC(=O)c2nc[nH]c2C(=O)N(C)CCO)cc1	·	1	·	·	i	·	·
CC(NC(=O)/C(C#N)=C/c1ccc([N+](=O)[O-])o1)c1ccccc1 (stereo not drawn)	4	4	-1	3	?	-2	·
Cc1cc(C)c2nc(SCC(=O)Nc3ccc(S(=O)(=O)N4CCCC4)cc3)c(C)cc2c1	0	36*	8	-11	i	0	9
CCOc1ccc(C(=O)Nc2cc(NC(=O)c3ccc(OCC)c(Cl)c3)cc(C(=O)O)c2)cc1Cl	·	30*	·	·	i	·	13
Cc1cc(-n2c(SCC(=O)Nc3ccc(Br)cc3)nc3n[nH]c(C)c3c2=N)ccc1Cl	0	32*	-9	13	i	0	10
O=S1(=O)CCN(CCc2ccccc2)CC1	·	0	·	·	i	·	·
N#C/C(=C\c1cccc(Oc2ccc(C(F)(F)F)cc2[N+](=O)[O-])c1)c1nc2ccccc2[nH]1	4	38*	1	8	i	4	10
CCn1c(SCC(=O)Nc2nc3ccccc3s2)nc2c(c1=O)SC(C)C2 (stereo not drawn)	3	·	3	9	·	4	·
O=c1[nH]c(CSc2nc3ccccc3s2)nc2ccccc12	-4	-5	-3	0	i	3	·
O=C(O)c1ccc(/C=N/NC(=O)c2ccc(CN3c4cccc5cccc(c45)S3(=O)=O)cc2)cc1	-1	30*	11	11	i	2	66*
CCCCn1c(-c2ccc(C(C)(C)C)cc2)nc2cc3[nH]c(=O)c(C(C)C)nc3cc21	2	36*	7	19	+	1	4	Myeloid diff CP1=i;GFP autofluor=2
CC(=O)c1c(O)c(C)c(-c2ccccc2)n(-c2ccccc2)c1=O	0	4	0	13	i	-2	·
O=C(NCc1nnc(SCC(=O)N2CCN(c3ccccc3)CC2)o1)c1c(F)cccc1Cl	-2	2	1	-8	i	1	·
CC1CCc2c(sc(Nc3nc4c(F)cccc4s3)c2C(N)=O)C1 (stereo not drawn)	-1	36*	-3	0	+	4	8	Myeloid diff CP1=i;GFP autofluor=6.4*
CCCN=Cc1c(CCC)[nH]n(-c2nc3ccccc3s2)c1=O	0	0	-3	-3	i	2	·
O=C(N/N=C/c1ccccn1)c1[nH]c2ccc([N+](=O)[O-])cc2c1-c1ccccc1	2	67*	13	14	i	4	38
COc1ccc(/C=N/NC2=NS(=O)(=O)c3ccccc32)cc1OC(C)=O	-1	-9	-1	-3	i	0	·	Myeloid diff CP1=i;GFP autofluor=0
SMILES	CTSL1 counter	NadD block	PP1 inh	HCV core dimer	Myeloid diff 2	PP5 inh	NadD conf	others
Cc1cc(NC(=O)/C=C/c2ccccc2Cl)no1	0	-5	5	3	i	-2	·	Myeloid diff CP1=i;GFP autofluor=1
C#Cc1ccc([C@H]2C=C(C(=O)NCc3nc4ccccc4[nH]3)O[C@@H](OCc3ccc(CO)cc3)C2)cc1	1	33*	14	29	i	4	46*	Myeloid diff CP1=i;GFP autofluor=0
COc1cc(CNc2ccc3[nH]c(=O)[nH]c3c2)ccc1OCc1ccc(F)cc1	4	1	1	-29	i	5	·	Myeloid diff CP1=i;GFP autofluor=0
CCOc1cc(/C=N\NC(=O)Cn2nc([N+](=O)[O-])cc2C)ccc1OCc1cccc2ccccc12	5	38*	5	17	i	4	-5
COc1ccc2nc(C)cc(SCC(=O)NNC(=O)COc3ccc(C)cc3)c2c1	-20	6	2	-2	i	2	·	Myeloid diff CP1=i;GFP autofluor=0
COc1ccc(/C=N/N=C2/NC(=O)C(CC(=O)O)S2)cc1OCc1ccc(Cl)cc1Cl (stereo not drawn)	6	36*	4	18	i	1	31
CCOC(=O)c1c(-c2ccc(C)cc2)csc1NC(=O)/C(C#N)=C/c1ccc(O)c(OC)c1	·	59*	·	·	+	·	41
CC(O)C(=O)N/N=C/c1ccccc1C(=O)O (stereo not drawn)	-1	2	-2	0	i	0	·	Myeloid diff CP1=i;GFP autofluor=0
O=C(c1cc(-c2ccccc2Cl)nc2ccccc12)N1CCN(c2ccccc2O)CC1	0	10	2	7	i	-1	·
COC(=O)c1ccc(N2C(c3ccsc3)=Cc3cc4c(cc3C2CC(=O)c2ccco2)OCO4)cc1 (stereo not drawn)	·	31*	·	·	i	·	16
COc1cccc(CN2CC(C(=O)N3CCOCC3)CCC2=O)c1 (stereo not drawn)	-1	-2	-2	-5	i	2	·
COc1cc(/C=C/CNC[C@H]2O[C@@H](n3cnc4c(=O)[nH]c(N)nc43)[C@H](O)[C@@H]2O)ccc1O	·	1	·	·	i	·	·
Cn1cccc1Cc1nnc(SCC(=O)Nc2cccc(F)c2)n1CCc1ccccc1	5	-5	1	3	i	1	·
CN(C)c1ccc(C(CN)c2c[nH]c3ccccc23)cc1 (stereo not drawn)	3	31*	3	-1	i	2	11
Cc1cccc(C(=O)N2CCc3cc(-c4nc(NC(=O)CN5CCCC5)sc4C)ccc32)c1	-1	8	7	4	i	3	·
N=c1c(C(=O)NCc2ccco2)cc2c(=O)n3ccccc3nc2n1Cc1ccccc1	0	32*	8	65*	i	3	26
O=C(c1nn2c(C(F)(F)F)cc(-c3ccco3)nc2c1Br)N1CCCc2ccccc21	0	31*	8	11	i	4	5
